Holding throughout (type): functional
In one test the test system is Staphylococcus aureus. Kind of test: Antibacterial activity against Staphylococcus aureus assessed as growth inhibition after 18 hrs by broth microdilution method. On the technique in general: Broth dilution looks for growth in wells or tubes with falling amounts of substance.
Another test relates to Penicillium chrysogenum. The experiment in a line: Antifungal activity against Penicillium chrysogenum assessed as growth inhibition after 48 to 72 hrs by broth microdilution method.
The test system of another test is Fusarium oxysporum. The experiment in a line: Antifungal activity against Fusarium oxysporum assessed as growth inhibition after 48 to 72 hrs by broth microdilution method.
A further test concerns Aspergillus fumigatus. Kind of test: Antifungal activity against Aspergillus fumigatus assessed as growth inhibition after 48 to 72 hrs by broth microdilution method.
A further test relates to Aspergillus flavus. The experiment in a line: Antifungal activity against Aspergillus flavus assessed as growth inhibition after 48 to 72 hrs by broth microdilution method.
Another test concerns Pseudomonas aeruginosa. Kind of test: Antibacterial activity against Pseudomonas aeruginosa assessed as growth inhibition after 18 hrs by broth microdilution method.
In the next test the test system is Aspergillus niger. Kind of test: Antifungal activity against Aspergillus niger assessed as growth inhibition after 48 to 72 hrs by broth microdilution method.
Test [1] can be described thus: Cytotoxicity against mouse Daltons ascitic lymphoma cells assessed as dead cells at 100 ug/ml after 3 hrs by trypan blue exclusion assay relative to control. Put shortly: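 DAL cells (0.2 mL, 10⁶ cells/mL) mixed with ice-cold PBS pH 7.4 and compound (100 µg/mL), held at 37 °C under 5% CO₂ for 3 h. Aliquot then stained with 0.4% trypan blue in normal saline for 5–15 min at room temperature. Live and dead cells counted in a Neubauer chamber; % dead = dead/(dead+live) × 100.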

A further test deals with Streptococcus mutans. The experiment in a line: Antibacterial activity against Streptococcus mutans assessed as growth inhibition after 18 hrs by broth microdilution method.
A further test concerns Klebsiella pneumoniae. Kind of test: Antibacterial activity against Klebsiella pneumoniae assessed as growth inhibition after 18 hrs by broth microdilution method.
Another test has as its system Candida albicans. Kind of test: Antifungal activity against Candida albicans assessed as growth inhibition after 48 to 72 hrs by broth microdilution method.
The test system of the next test is Escherichia coli. Kind of test: Antibacterial activity against Escherichia coli assessed as growth inhibition after 18 hrs by broth microdilution method.
The test system of the next test is Enterococcus faecalis. Kind of test: Antibacterial activity against Enterococcus faecalis assessed as growth inhibition after 18 hrs by broth microdilution method.

Structures are written as SMILES. ≈ marks a conversion by molar mass, not a printed value.

Consider nine molecules from ChEMBL document CHEMBL2434922, “Microwave assisted synthesis of dihydrobenzo[4,5]imidazo[1,2-a]pyrimidin-4-ones; synthesis, in vitro antimicrobial and anticancer activities of novel coumarin substituted dihydrobenzo[4,5]imidazo[1,2-a]pyrimidin-4-ones” (2013).

`Cc1cc(C)c2oc(=O)cc(Cn3c4ccccc4n4c(=O)cc(C(F)(F)F)nc34)c2c1`: the minimum inhibitory concentration (MIC) with Staphylococcus aureus was 100 µg/mL (≈ 228 µM); with Penicillium chrysogenum, 0.2 µg/mL (≈ 0.455 µM); in the test on Fusarium oxysporum, 0.2 µg/mL (≈ 0.455 µM); in the test on Aspergillus fumigatus it was 1.6 µg/mL (≈ 3.64 µM); in the test with Aspergillus flavus, 3.12 µg/mL (≈ 7.1 µM); with Pseudomonas aeruginosa, 100 µg/mL (≈ 228 µM). The minimal inhibitory concentration (MIC) with Aspergillus niger stood at 3.12 µg/mL (≈ 7.1 µM); in the test on Streptococcus mutans, 0.2 µg/mL (≈ 0.455 µM); with Klebsiella pneumoniae, 100 µg/mL (≈ 228 µM); in the test on Candida albicans, 50 µg/mL (≈ 114 µM); with Escherichia coli, 100 µg/mL (≈ 228 µM); in the test with Enterococcus faecalis, 0.4 µg/mL (≈ 0.91 µM). Moreover, the mortality at 100 µg/mL in [1] is 78%.

On to `CC(C)c1cc(O)n2c(n1)nc1ccccc12`, for which the MIC with Staphylococcus aureus amounted to 100 µg/mL (≈ 440 µM); with Penicillium chrysogenum, 0.2 µg/mL (≈ 0.88 µM); in the test on Fusarium oxysporum it was 0.4 µg/mL (≈ 1.76 µM); with Aspergillus fumigatus, 1.6 µg/mL (≈ 7.04 µM); with Aspergillus flavus it was 1.6 µg/mL (≈ 7.04 µM); in the test on Pseudomonas aeruginosa it was 12.5 µg/mL (≈ 55 µM). The minimal inhibitory concentration (MIC) with Aspergillus niger turned out to be 25 µg/mL (≈ 110 µM); in the test with Streptococcus mutans it was 25 µg/mL (≈ 110 µM); with Klebsiella pneumoniae, 100 µg/mL (≈ 440 µM); in the test with Candida albicans it was 3.12 µg/mL (≈ 13.7 µM); with Escherichia coli, 12.5 µg/mL (≈ 55 µM); in the test with Enterococcus faecalis, 0.2 µg/mL (≈ 0.88 µM). Besides, the mortality at 100 µg/mL in test [1] was 57%.

For `O=c1cc(-c2ccc(C(F)(F)F)cc2)nc2[nH]c3ccccc3n12`, the MIC in the test on Staphylococcus aureus is > 100 µg/mL; in the test with Penicillium chrysogenum, 0.2 µg/mL (≈ 0.607 µM); in the test with Fusarium oxysporum, 0.2 µg/mL (≈ 0.607 µM); with Aspergillus fumigatus it was 1.6 µg/mL (≈ 4.86 µM); with Aspergillus flavus, 1.6 µg/mL (≈ 4.86 µM); with Pseudomonas aeruginosa, > 100 µg/mL. In addition, the MIC was 100 µg/mL (≈ 304 µM) in the test with Aspergillus niger; > 100 µg/mL in the test on Streptococcus mutans; > 100 µg/mL in the test with Klebsiella pneumoniae; 6.25 µg/mL (≈ 19 µM) in the test on Candida albicans; > 100 µg/mL with Escherichia coli; 0.2 µg/mL (≈ 0.607 µM) in the test with Enterococcus faecalis. In addition, the mortality at 100 µg/mL in test [1] worked out at 79%.

As to `COc1ccc2oc(=O)cc(Cn3c4ccccc4n4c(=O)cc(C(C)C)nc34)c2c1`, the MIC in the test with Staphylococcus aureus was 100 µg/mL (≈ 241 µM); with Penicillium chrysogenum, 0.8 µg/mL (≈ 1.93 µM); in the test with Fusarium oxysporum, 0.2 µg/mL (≈ 0.481 µM); in the test on Aspergillus fumigatus, 0.8 µg/mL (≈ 1.93 µM); with Aspergillus flavus, 0.8 µg/mL (≈ 1.93 µM); with Pseudomonas aeruginosa, > 100 µg/mL. Also, the MIC came to 50 µg/mL (≈ 120 µM) in the test on Aspergillus niger; 3.16 µg/mL (≈ 7.61 µM) in the test with Streptococcus mutans; 100 µg/mL (≈ 241 µM) in the test with Klebsiella pneumoniae; 25 µg/mL (≈ 60.2 µM) with Candida albicans; 100 µg/mL (≈ 241 µM) in the test with Escherichia coli; 0.4 µg/mL (≈ 0.963 µM) with Enterococcus faecalis. Moreover, in [1], the mortality at 100 µg/mL was 62%.

As for `CC(C)c1cc(=O)n2c3ccccc3n(Cc3cc(=O)oc4ccc(Br)cc34)c2n1`, the minimal inhibitory concentration (MIC) with Staphylococcus aureus is > 100 µg/mL; in the test on Penicillium chrysogenum it was 0.2 µg/mL (≈ 0.431 µM); with Fusarium oxysporum, 0.2 µg/mL (≈ 0.431 µM); with Aspergillus fumigatus it was 0.8 µg/mL (≈ 1.72 µM); with Aspergillus flavus it was 0.8 µg/mL (≈ 1.72 µM); in the test with Pseudomonas aeruginosa it was > 100 µg/mL. Also, the MIC in the test with Aspergillus niger is 25 µg/mL (≈ 53.8 µM); with Streptococcus mutans, > 100 µg/mL; in the test on Klebsiella pneumoniae, > 100 µg/mL; with Candida albicans it was 50 µg/mL (≈ 108 µM); with Escherichia coli, 100 µg/mL (≈ 215 µM); in the test with Enterococcus faecalis, 0.8 µg/mL (≈ 1.72 µM). For the same molecule, in test [1], the mortality at 100 µg/mL was found to be 47%.

For the molecule `O=C(O)c1cn(C2CC2)c2cc(N3CCNCC3)c(F)cc2c1=O` [CIPROFLOXACIN], the minimal inhibitory concentration (MIC) in the test with Staphylococcus aureus amounted to 2 µg/mL (≈ 6.04 µM); with Streptococcus mutans, 2 µg/mL (≈ 6.04 µM); in the test with Klebsiella pneumoniae, 1 µg/mL (≈ 3.02 µM); with Enterococcus faecalis, 2 µg/mL (≈ 6.04 µM).

With `CC(C)c1cc(=O)n2c3ccccc3n(Cc3cc(=O)oc4ccc(Cl)cc34)c2n1`, the MIC in the test with Staphylococcus aureus was 100 µg/mL (≈ 238 µM); in the test on Penicillium chrysogenum it was 0.4 µg/mL (≈ 0.953 µM); in the test on Fusarium oxysporum, 0.2 µg/mL (≈ 0.476 µM); in the test with Aspergillus fumigatus, 0.8 µg/mL (≈ 1.91 µM); in the test with Aspergillus flavus, 1.6 µg/mL (≈ 3.81 µM); in the test on Pseudomonas aeruginosa it was 100 µg/mL (≈ 238 µM). Besides, the minimal inhibitory concentration (MIC) worked out at 12.5 µg/mL (≈ 29.8 µM) in the test with Aspergillus niger; 12.5 µg/mL (≈ 29.8 µM) with Streptococcus mutans; 100 µg/mL (≈ 238 µM) in the test with Klebsiella pneumoniae; 50 µg/mL (≈ 119 µM) with Candida albicans; 100 µg/mL (≈ 238 µM) in the test with Escherichia coli; 0.4 µg/mL (≈ 0.953 µM) with Enterococcus faecalis. Further, in [1], the mortality at 100 µg/mL is 88%.

On to `COc1ccc(-c2cc(=O)n3c(n2)[nH]c2ccccc23)cc1`, for which the MIC came out at 100 µg/mL (≈ 343 µM) in the test on Staphylococcus aureus; 0.4 µg/mL (≈ 1.37 µM) in the test on Penicillium chrysogenum; 0.2 µg/mL (≈ 0.687 µM) with Fusarium oxysporum; 1.6 µg/mL (≈ 5.49 µM) in the test on Aspergillus fumigatus; 0.8 µg/mL (≈ 2.75 µM) in the test with Aspergillus flavus; 100 µg/mL (≈ 343 µM) in the test on Pseudomonas aeruginosa. Besides, the minimal inhibitory concentration (MIC) in the test with Aspergillus niger was found to be 25 µg/mL (≈ 85.8 µM); with Streptococcus mutans, 100 µg/mL (≈ 343 µM); in the test on Klebsiella pneumoniae, 100 µg/mL (≈ 343 µM); in the test on Candida albicans it was 6.25 µg/mL (≈ 21.5 µM); with Escherichia coli, 100 µg/mL (≈ 343 µM); with Enterococcus faecalis, 0.2 µg/mL (≈ 0.687 µM). In addition, in test [1], the mortality at 100 µg/mL came to 64%.

On to `CC(C)c1cc(=O)n2c3ccccc3n(Cc3cc(=O)oc4ccc(F)cc34)c2n1`, for which the MIC with Staphylococcus aureus came out at 100 µg/mL (≈ 248 µM); with Penicillium chrysogenum, 0.4 µg/mL (≈ 0.992 µM); with Fusarium oxysporum, 0.2 µg/mL (≈ 0.496 µM); with Aspergillus fumigatus, 0.8 µg/mL (≈ 1.98 µM); in the test on Aspergillus flavus, 1.6 µg/mL (≈ 3.97 µM); in the test with Pseudomonas aeruginosa it was 100 µg/mL (≈ 248 µM). The MIC with Aspergillus niger was determined as 1.6 µg/mL (≈ 3.97 µM); in the test with Streptococcus mutans, 0.8 µg/mL (≈ 1.98 µM); in the test on Klebsiella pneumoniae, 100 µg/mL (≈ 248 µM); with Candida albicans, 25 µg/mL (≈ 62 µM); in the test with Escherichia coli, 100 µg/mL (≈ 248 µM); with Enterococcus faecalis, 0.4 µg/mL (≈ 0.992 µM). Besides, in [1], the mortality at 100 µg/mL worked out at 81%.

What is called MIC is the smallest concentration in the dilution series that meets the test's criterion for growth inhibition. Usually mortality stands for the share of the test organisms that died.
